# Source: PubChem (several laboratories)
# DDE Tn6 FP inh = disrupts Tn6 cyclic peptide binding to fibrin D-Dimer-E complex. P02675. Fibrin DD(E) TRITC-Tn6 fluorescence polarization displacement. inhibition, % at 8.3 µM. actives 0.21% (n = 370,000);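 active = inhibition above a per-campaign cutoff: mean of compounds within control limits plus 3 SD, cut at about 15% in these data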;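 note: 0% = median of all compound wells on the plate and 100% = blocking peptide control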
# PLC-gamma1 inh = inhibitors of human phospholipase C gamma1; P19174; purified PLC-gamma1, fluorogenic substrate, fluorescence; inhibition, % at 12.2 µM; actives 0.84% (n = 370,000); AID 720700; in the data active = inhibition above about 9.5%
# DDE Tn7 FP inh = disrupts Tn7 cyclic peptide binding to fibrin D-Dimer-E complex; FP displacement of FITC-Tn7 peptide from fibrin DD(E); 0% = median of compound wells per plate; inhibition, % at 8.3 µM; actives 0.13% (n = 370,000); AID 720508;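 active = inhibition above the mean of compounds falling within the control limits plus 3 SD of them, cut at about 14% in these data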;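 note: 0% = plate median of compound wells and 100% = 10 µM Aha-Tn7 peptide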
#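 System: human fibrin DD(E); quantity: Fibrin-DD(E) at 2 µM final; also added: fluorescent Tn7 probe at 0.1 µM; compound dosing: single nominal test concentration of 8.3 µM per compound; schedule: 10 min preincubation, 3 h with tracer, room temperature; detection: fluorescence polarization of the labelled Tn7 tracer; repeats: one replicate per compound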
# NRP1-CendR mod = modulators of CendR peptide binding to human neuropilin-1 | actives 0.85% (n = 360,000) | O14786 | FAM-RPARPAR peptide binding to NRP-1, fluorescence polarization | AID 602438 | inhibition, % at 25 µM;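 active = inhibition or corrected inhibition above about 18%, plus a signal ratio from 0.5 to 1.5, limit read from the data, passing the limit was not always enough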
# PLCb3 inh = PLC-beta3 (human) inhibition, primary screen. actives 0.18% (n = 370,000). AID 720704. inhibition, % at 12.2 µM. Q01970. Purified PLC-beta3, fluorogenic substrate, fluorescence; in the data active = inhibition above about 11%;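 note: 0% = median of compound wells on plate and 100% = full blocker control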
# proKLK7 act = activators of human kallikrein-7 zymogen. purified proKLK7, EDANS-DABCYL substrate fluorescence; 100% is mature enzyme control, 0% vehicle. activation, % at 7 µM. actives 0.9% (n = 370,000). AID 652039;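 active = activation above the mean of all tested compounds plus 3 SD, computed per campaign excluding outliers beyond control limits, cut at about 13% in these data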
# Target sequence (P49862 whole entry, looked up): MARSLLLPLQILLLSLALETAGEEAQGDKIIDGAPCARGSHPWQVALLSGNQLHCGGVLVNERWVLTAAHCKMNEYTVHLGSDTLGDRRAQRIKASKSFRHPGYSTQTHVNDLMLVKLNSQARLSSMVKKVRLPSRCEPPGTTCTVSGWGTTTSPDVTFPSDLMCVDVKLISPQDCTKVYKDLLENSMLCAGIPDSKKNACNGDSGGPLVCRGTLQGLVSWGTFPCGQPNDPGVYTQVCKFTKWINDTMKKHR
# Numbers without * were called inactive; i = inactive; x = no result shown. A selection: hits, their analogues and other compounds. The true share with any hit is near 3%.
SMILES,DDE Tn6 FP inh,PLC-gamma1 inh,DDE Tn7 FP inh,NRP1-CendR mod,PLCb3 inh,proKLK7 act
CS(=O)(=O)Nc1ccc(-c2cccc3nccn23)cc1,5,-331,4,4,-399,-41
Cc1ccc2cc(CN(CCCN(C)C)C(=O)NCc3ccccc3)c(=O)[nH]c2c1C,12,5,-4,38*,-3,1
CC(=O)NC(Cc1ccc(F)c(F)c1)C(=O)NC1CCN(C(=O)c2ccc(Cl)cc2)CC1 (stereo unspecified),10,-2,5,0,-3,0
COc1ccc(S(=O)(=O)N(C)CC(=O)NCc2ccc3c(c2)OCO3)cc1,7,-2,3,3,-5,0
COc1ccc(-n2c(C)cc(C(=O)Cn3nc(C(=O)O)c4ccccc4c3=O)c2C)cc1,-10,-5,-9,30*,-7,1
CC1(c2ccc3noc(-c4ccc(F)cc4)c3c2)OCCO1,-1,-62,-1,27*,-63,0
C=CC[C@]1(c2ccccc2)C(=O)N2C[C@H]3CON(C)[C@H]3C[C@H]2c2ccccc21,-7,-1,0,x,1,1
O=C(Nc1ccc(Br)cc1)O[C@@H]1CC[C@@]23CCCN2C(=O)CCC[C@H]3C1,0,3,-12,x,1,x
CCOc1ccc(-n2c(SCC(=O)Nc3ccccc3-c3ccccc3)nnc2-c2cccs2)cc1,-5,3,-1,x,1,0
O=C(CSc1nnc(-c2cnccn2)n1-c1ccccc1)Nc1ccc2c(c1)OCCO2,-2,0,2,x,2,0
COc1ccccc1N(C(=O)CNC(=O)c1ccco1)C(C(=O)NC1CCCC1)c1ccco1 (stereo unspecified),2,-1,2,18*,-3,0
COc1cc(NC(C)CCCNC(C)C)c2ncccc2c1OC (stereo unspecified),-6,-19,-5,24*,-23,7
CCOc1cc(/C=N/n2cnnc2)ccc1OCC(=O)Nc1ccccc1OC,5,0,0,20*,1,-1
O=C(/C=C/[C@H]1O[C@@H](n2cnc3c(NC(=O)c4ccccc4)ncnc32)[C@H](O)[C@@H]1O)NCc1ccco1,-5,1,2,22*,-1,0
COC(=O)C1=C(C)N(Cc2ccc(C(F)(F)F)cc2)C(=NCc2ccc3c(c2)OCO3)NC1c1cccc(Cl)c1 (stereo unspecified),5,6,-1,x,-3,0
CC(C)(C)n1cnc2cc(NC(=O)c3cccs3)ccc21,-4,4,-2,2,-2,0
Cn1nc(C(F)(F)F)c(C#N)c1N1CCN(c2cccc(C(F)(F)F)c2)CC1,0,1,4,39*,2,0
O=C(CSCc1ccccc1Br)NNC(=S)NCc1ccco1,0,3,-1,21*,-5,0
CCN1CCN(C(CNS(=O)(=O)c2ccc(Cl)cc2)c2cccnc2)CC1 (stereo unspecified),-2,12*,-5,-13,-6,0
CCOc1cccc(CNc2ccc(O)cc2)c1OCc1ccccc1Cl,16*,-57,4,-1,-63,0
CCn1cc(C(=O)N2CCN(Cc3ccc(C)cc3)CC2)c(=O)c2ccc(C)nc21,-5,-6,0,x,-8,0
CC(=O)N1CCC(C(=O)N2CCN(S(=O)(=O)c3cccs3)CC2)CC1,-4,-1,-1,37*,-8,0
COCC1CCN(C(=O)C2CCC(=O)N(Cc3cccc(F)c3)C2)CC1 (stereo unspecified),-3,0,0,26*,-1,0
COC(=O)C1CN(Cc2cn(CCOC(C)=O)nn2)CCS(=O)(=O)N1Cc1ccc(F)cc1 (stereo unspecified),2,0,8,x,2,0
CC(=O)c1cc(-c2csc(C=O)c2)c(=O)n2c1CCC2,-3,-14,-10,x,-20,1
Oc1c(Cl)cc(Cl)cc1/C=N/Nc1ncc(Br)cn1,5,-5,0,38*,-6,1
Cc1ccc(-c2nnn(CC(=O)N(CC(=O)NC3CCCCC3)c3ccc(F)c(Cl)c3)n2)o1,-9,1,0,29*,-1,0
CC1(c2nnnn2Cc2ccccc2)CCCCC(=O)N1Cc1cccs1 (stereo unspecified),7,-2,11,x,-1,0
